In ChEMBL document CHEMBL3352573 (Bioorg Med Chem, 2014):

Target: Melanocortin receptor 4 (Homo sapiens, UniProt P32245)
Sequence (P32245 whole entry): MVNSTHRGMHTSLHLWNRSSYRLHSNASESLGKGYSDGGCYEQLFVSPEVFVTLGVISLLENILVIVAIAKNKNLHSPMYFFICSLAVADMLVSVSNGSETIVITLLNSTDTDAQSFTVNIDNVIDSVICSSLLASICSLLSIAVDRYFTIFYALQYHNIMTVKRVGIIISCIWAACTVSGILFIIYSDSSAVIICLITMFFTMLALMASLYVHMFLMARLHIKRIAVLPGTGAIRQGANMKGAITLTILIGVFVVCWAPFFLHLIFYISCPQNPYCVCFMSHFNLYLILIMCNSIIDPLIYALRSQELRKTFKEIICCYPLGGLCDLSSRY
Test: Displacement of Eu-DTPA-NDP-a-MSH chelate from human melanocortin-4 receptor expressed in HEK293 cells after 1 hr by competitive DELFIA assay
Format: cell-based
Summary of the method: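 HEK293 cells stably carrying hMC4R (pcDNA3.1) were grown in DMEM plus 10% FBS, seeded at 12,000 cells/well and cultured 3 days. Whole cells were competed with unlabeled ligand against 10 nM (final) Eu-DTPA-NDP-α-MSH in binding medium (DMEM, 1 mM 1,10-phenanthroline, bacitracin, leupeptin, 0.3% BSA) for 1 h at 37 °C, in quadruplicate. EC50 and Hill slope came from variable-slope sigmoidal fits.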
In the case of `CCCC[C@H](NC(=O)CNC(=O)[C@@H]1CCCN1C(=O)CNC(=O)[C@@H]1CCCN1C(=O)CNC(=O)[C@@H]1CCCN1C(=O)CNC(=O)[C@@H]1CCCN1C(=O)CNC(=O)[C@@H]1CCCN1C(=O)CNC(=O)[C@@H]1CCCN1C(=O)[C@H](Cc1c[nH]c2ccccc12)NC(=O)[C@H](CCCNC(=N)N)NC(=O)[C@@H](Cc1ccccc1)NC(=O)[C@H](Cc1cnc[nH]1)NC(=O)[C@H](CCC(=O)O)NC(=O)[C@H](CCCC)NC(=O)[C@H](CO)NC(C)=O)C(=O)N[C@H]1CC(=O)NCCCC[C@@H](C(N)=O)NC(=O)[C@H](Cc2c[nH]c3ccccc23)NC(=O)[C@H](CCCNC(=N)N)NC(=O)[C@@H](Cc2ccc3ccccc3c2)NC(=O)[C@H](Cc2cnc[nH]2)NC1=O`, the EC50 is reported as 4.1 nM. Molecule `CCCC[C@H](NC(=O)CNC(=O)[C@@H]1CCCN1C(=O)CNC(=O)[C@@H]1CCCN1C(=O)CNC(=O)[C@@H]1CCCN1C(=O)CNC(=O)[C@@H]1CCCN1C(=O)CNC(=O)[C@@H]1CCCN1C(=O)CNC(=O)[C@@H]1CCCN1C(=O)CNC(=O)[C@@H]1CCCN1C(=O)CNC(=O)[C@@H]1CCCN1C(=O)CNC(=O)[C@@H]1CCCN1C(=O)[C@H](Cc1c[nH]c2ccccc12)NC(=O)[C@H](CCCNC(=N)N)NC(=O)[C@@H](Cc1ccccc1)NC(=O)[C@H](Cc1cnc[nH]1)NC(=O)[C@H](CCC(=O)O)NC(=O)[C@H](CCCC)NC(=O)[C@H](CO)NC(C)=O)C(=O)N[C@H]1CC(=O)NCCCC[C@@H](C(N)=O)NC(=O)[C@H](Cc2c[nH]c3ccccc23)NC(=O)[C@H](CCCNC(=N)N)NC(=O)[C@@H](Cc2ccc3ccccc3c2)NC(=O)[C@H](Cc2cnc[nH]2)NC1=O` has an EC50 of 2 nM.

Tested on: not listed separately
Test: Retention time of the compound by reverse-phase HPLC method
Format: physicochemical
Summary of the method: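 Analytical reverse-phase HPLC on a C18 column (Jupiter 5U C18 300A), 10–40% acetonitrile with 0.1% TFA linear over 30 min at 1 mL/min, UV detection at 220 and 280 nm.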
With `CCCC[C@H](NC(=O)COCC(=O)NCCCOCCOCCOCCCNC(=O)COCC(=O)NCCCOCCOCCOCCCNC(C)=O)C(=O)N[C@H]1CC(=O)NCCCC[C@@H](C(N)=O)NC(=O)[C@H](Cc2c[nH]c3ccccc23)NC(=O)[C@H](CCCNC(=N)N)NC(=O)[C@@H](Cc2ccc3ccccc3c2)NC(=O)[C@H](Cc2cnc[nH]2)NC1=O` the Retention_time was 12.5 min. `CCCC[C@H](NC(=O)COCC(=O)NCCCOCCOCCOCCCNC(=O)CNC(=O)[C@@H]1CCCN1C(=O)CNC(=O)[C@@H]1CCCN1C(=O)CNC(=O)[C@@H]1CCCN1C(=O)COCC(=O)NCCCOCCOCCOCCCNC(C)=O)C(=O)N[C@H]1CC(=O)NCCCC[C@@H](C(N)=O)NC(=O)[C@H](Cc2c[nH]c3ccccc23)NC(=O)[C@H](CCCNC(=N)N)NC(=O)[C@@H](Cc2ccc3ccccc3c2)NC(=O)[C@H](Cc2cnc[nH]2)NC1=O` showed a Retention_time of 12.3 min. With `CCCC[C@H](NC(C)=O)C(=O)N[C@H]1CC(=O)NCCCC[C@@H](C(=O)N2CCC[C@H]2C(=O)NCC(=O)N2CCC[C@H]2C(=O)NCC(=O)N2CCC[C@H]2C(=O)NCC(=O)N2CCC[C@H]2C(=O)NCC(=O)N2CCC[C@H]2C(=O)NCC(=O)N2CCC[C@H]2C(=O)NCC(=O)N2CCC[C@H]2C(=O)NCC(=O)N2CCC[C@H]2C(=O)NCC(=O)N2CCC[C@H]2C(=O)NCC(=O)N2CCC[C@H]2C(=O)NCC(=O)N2CCC[C@H]2C(=O)NCC(=O)N2CCC[C@H]2C(=O)NCC(=O)N[C@@H](CCCC)C(=O)N[C@H]2CC(=O)NCCCC[C@@H](C(N)=O)NC(=O)[C@H](Cc3c[nH]c4ccccc34)NC(=O)[C@H](CCCNC(=N)N)NC(=O)[C@@H](Cc3ccc4ccccc4c3)NC(=O)[C@H](Cc3cnc[nH]3)NC2=O)NC(=O)[C@H](Cc2c[nH]c3ccccc23)NC(=O)[C@H](CCCNC(=N)N)NC(=O)[C@@H](Cc2ccc3ccccc3c2)NC(=O)[C@H](Cc2cnc[nH]2)NC1=O` the Retention_time was 13.1 min. For `CCCC[C@H](NC(C)=O)C(=O)N[C@H]1CC(=O)NCCCC[C@@H](C(=O)NCCCOCCOCCOCCCNC(=O)COCC(=O)N[C@@H](CCCC)C(=O)N[C@H]2CC(=O)NCCCC[C@@H](C(N)=O)NC(=O)[C@H](Cc3c[nH]c4ccccc34)NC(=O)[C@H](CCCNC(=N)N)NC(=O)[C@@H](Cc3ccc4ccccc4c3)NC(=O)[C@H](Cc3cnc[nH]3)NC2=O)NC(=O)[C@H](Cc2c[nH]c3ccccc23)NC(=O)[C@H](CCCNC(=N)N)NC(=O)[C@@H](Cc2ccc3ccccc3c2)NC(=O)[C@H](Cc2cnc[nH]2)NC1=O`, the Retention_time was 14 min. For `CCCC[C@H](NC(C)=O)C(=O)N[C@H]1CC(=O)NCCCC[C@@H](C(=O)NCCCOCCOCCOCCCNC(=O)COCC(=O)NCCCOCCOCCOCCCNC(=O)COCC(=O)N[C@@H](CCCC)C(=O)N[C@H]2CC(=O)NCCCC[C@@H](C(N)=O)NC(=O)[C@H](Cc3c[nH]c4ccccc34)NC(=O)[C@H](CCCNC(=N)N)NC(=O)[C@@H](Cc3ccc4ccccc4c3)NC(=O)[C@H](Cc3cnc[nH]3)NC2=O)NC(=O)[C@H](Cc2c[nH]c3ccccc23)NC(=O)[C@H](CCCNC(=N)N)NC(=O)[C@@H](Cc2ccc3ccccc3c2)NC(=O)[C@H](Cc2cnc[nH]2)NC1=O`, the Retention_time was 13.9 min. With `CCCC[C@H](NC(=O)CNC(=O)[C@@H]1CCCN1C(=O)CNC(=O)[C@@H]1CCCN1C(=O)CNC(=O)[C@@H]1CCCN1C(=O)CNC(=O)[C@@H]1CCCN1C(=O)CNC(=O)[C@@H]1CCCN1C(=O)CNC(=O)[C@@H]1CCCN1C(=O)CNC(=O)[C@@H]1CCCN1C(=O)CNC(=O)[C@@H]1CCCN1C(=O)CNC(=O)[C@@H]1CCCN1C(=O)CNC(=O)[C@@H]1CCCN1C(=O)CNC(=O)[C@@H]1CCCN1C(=O)CNC(=O)[C@@H]1CCCN1C(C)=O)C(=O)N[C@H]1CC(=O)NCCCC[C@@H](C(N)=O)NC(=O)[C@H](Cc2c[nH]c3ccccc23)NC(=O)[C@H](CCCNC(=N)N)NC(=O)[C@@H](Cc2ccc3ccccc3c2)NC(=O)[C@H](Cc2cnc[nH]2)NC1=O` the Retention_time was 11.9 min. Molecule `CCCC[C@H](NC(=O)CNC(=O)[C@@H]1CCCN1C(=O)CNC(=O)[C@@H]1CCCN1C(=O)CNC(=O)[C@@H]1CCCN1C(=O)CNC(=O)[C@@H]1CCCN1C(=O)CNC(=O)[C@@H]1CCCN1C(=O)CNC(=O)[C@@H]1CCCN1C(=O)[C@H](Cc1c[nH]c2ccccc12)NC(=O)[C@H](CCCNC(=N)N)NC(=O)[C@@H](Cc1ccccc1)NC(=O)[C@H](Cc1cnc[nH]1)NC(=O)[C@H](CCC(=O)O)NC(=O)[C@H](CCCC)NC(=O)[C@H](CO)NC(C)=O)C(=O)N[C@H]1CC(=O)NCCCC[C@@H](C(N)=O)NC(=O)[C@H](Cc2c[nH]c3ccccc23)NC(=O)[C@H](CCCNC(=N)N)NC(=O)[C@@H](Cc2ccc3ccccc3c2)NC(=O)[C@H](Cc2cnc[nH]2)NC1=O` has a Retention_time of 12 min. `CCCC[C@H](NC(=O)CNC(=O)[C@@H]1CCCN1C(=O)CNC(=O)[C@@H]1CCCN1C(=O)CNC(=O)[C@@H]1CCCN1C(=O)CNC(=O)[C@@H]1CCCN1C(=O)CNC(=O)[C@@H]1CCCN1C(=O)CNC(=O)[C@@H]1CCCN1C(=O)CNC(=O)[C@@H]1CCCN1C(=O)CNC(=O)[C@@H]1CCCN1C(=O)CNC(=O)[C@@H]1CCCN1C(=O)[C@H](Cc1c[nH]c2ccccc12)NC(=O)[C@H](CCCNC(=N)N)NC(=O)[C@@H](Cc1ccccc1)NC(=O)[C@H](Cc1cnc[nH]1)NC(=O)[C@H](CCC(=O)O)NC(=O)[C@H](CCCC)NC(=O)[C@H](CO)NC(C)=O)C(=O)N[C@H]1CC(=O)NCCCC[C@@H](C(N)=O)NC(=O)[C@H](Cc2c[nH]c3ccccc23)NC(=O)[C@H](CCCNC(=N)N)NC(=O)[C@@H](Cc2ccc3ccccc3c2)NC(=O)[C@H](Cc2cnc[nH]2)NC1=O` gave a Retention_time of 12 min. In the case of `CCCC[C@H](NC(=O)CNC(=O)[C@@H]1CCCN1C(=O)CNC(=O)[C@@H]1CCCN1C(=O)CNC(=O)[C@@H]1CCCN1C(=O)CNC(=O)[C@@H]1CCCN1C(=O)CNC(=O)[C@@H]1CCCN1C(=O)CNC(=O)[C@@H]1CCCN1C(C)=O)C(=O)N[C@H]1CC(=O)NCCCC[C@@H](C(N)=O)NC(=O)[C@H](Cc2c[nH]c3ccccc23)NC(=O)[C@H](CCCNC(=N)N)NC(=O)[C@@H](Cc2ccc3ccccc3c2)NC(=O)[C@H](Cc2cnc[nH]2)NC1=O`, the Retention_time is reported as 11.9 min. `CCCC[C@H](NC(=O)CNC(=O)[C@@H]1CCCN1C(=O)CNC(=O)[C@@H]1CCCN1C(=O)CNC(=O)[C@@H]1CCCN1C(=O)CNC(=O)[C@@H]1CCCN1C(=O)CNC(=O)[C@@H]1CCCN1C(=O)CNC(=O)[C@@H]1CCCN1C(=O)CNC(=O)[C@@H]1CCCN1C(=O)CNC(=O)[C@@H]1CCCN1C(=O)CNC(=O)[C@@H]1CCCN1C(C)=O)C(=O)N[C@H]1CC(=O)NCCCC[C@@H](C(N)=O)NC(=O)[C@H](Cc2c[nH]c3ccccc23)NC(=O)[C@H](CCCNC(=N)N)NC(=O)[C@@H](Cc2ccc3ccccc3c2)NC(=O)[C@H](Cc2cnc[nH]2)NC1=O` showed a Retention_time of 11.9 min. Molecule `CCCC[C@H](NC(C)=O)C(=O)N[C@H]1CC(=O)NCCCC[C@@H](C(=O)N2CCC[C@H]2C(=O)NCC(=O)N2CCC[C@H]2C(=O)NCC(=O)N2CCC[C@H]2C(=O)NCC(=O)N2CCC[C@H]2C(=O)NCC(=O)N2CCC[C@H]2C(=O)NCC(=O)N2CCC[C@H]2C(=O)NCC(=O)N2CCC[C@H]2C(=O)NCC(=O)N2CCC[C@H]2C(=O)NCC(=O)N2CCC[C@H]2C(=O)NCC(=O)N[C@@H](CCCC)C(=O)N[C@H]2CC(=O)NCCCC[C@@H](C(N)=O)NC(=O)[C@H](Cc3c[nH]c4ccccc34)NC(=O)[C@H](CCCNC(=N)N)NC(=O)[C@@H](Cc3ccc4ccccc4c3)NC(=O)[C@H](Cc3cnc[nH]3)NC2=O)NC(=O)[C@H](Cc2c[nH]c3ccccc23)NC(=O)[C@H](CCCNC(=N)N)NC(=O)[C@@H](Cc2ccc3ccccc3c2)NC(=O)[C@H](Cc2cnc[nH]2)NC1=O` has a Retention_time of 13.2 min. Work on `CCCC[C@H](NC(C)=O)C(=O)N[C@H]1CC(=O)NCCCC[C@@H](C(=O)NCCCOCCOCCOCCCNC(=O)COCC(=O)N2CCC[C@H]2C(=O)NCC(=O)N2CCC[C@H]2C(=O)NCC(=O)N2CCC[C@H]2C(=O)NCC(=O)NCCCOCCOCCOCCCNC(=O)COCC(=O)N[C@@H](CCCC)C(=O)N[C@H]2CC(=O)NCCCC[C@@H](C(N)=O)NC(=O)[C@H](Cc3c[nH]c4ccccc34)NC(=O)[C@H](CCCNC(=N)N)NC(=O)[C@@H](Cc3ccc4ccccc4c3)NC(=O)[C@H](Cc3cnc[nH]3)NC2=O)NC(=O)[C@H](Cc2c[nH]c3ccccc23)NC(=O)[C@H](CCCNC(=N)N)NC(=O)[C@@H](Cc2ccc3ccccc3c2)NC(=O)[C@H](Cc2cnc[nH]2)NC1=O` yielded a Retention_time of 13.6 min. `CCCC[C@H](NC(=O)COCC(=O)NCCCOCCOCCOCCCNC(C)=O)C(=O)N[C@H]1CC(=O)NCCCC[C@@H](C(N)=O)NC(=O)[C@H](Cc2c[nH]c3ccccc23)NC(=O)[C@H](CCCNC(=N)N)NC(=O)[C@@H](Cc2ccc3ccccc3c2)NC(=O)[C@H](Cc2cnc[nH]2)NC1=O` showed a Retention_time of 12.5 min.
